Measurements taken from ChEMBL document CHEMBL3616437, “Thiazole compounds with activity against Cryptococcus gattii and Cryptococcus neoformans in vitro” (Eur J Med Chem, 2015).
Converted amounts (≈) assume the structure as drawn.

Tests used:
[1] = tested on: Cryptococcus neoformans; experiment: Antifungal activity against Cryptococcus neoformans ATCC 24067 after 48 to 72 hrs by broth microdilution method; format: functional
Method in brief: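 CLSI M27-A3 broth microdilution. Isolates subcultured twice on SDA, 48 h at 35°C. Saline suspension adjusted to 70% transmittance at 530 nm, then diluted to 1-5 x10^3 cells/mL in RPMI with L-glutamine, 0.165 M MOPS, pH 7.0. Compounds in DMSO, tested at […]. 35°C for 48-72 h. MIC read visually as the lowest concentration giving an optically clear well.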

[2] = Cytotoxicity against C57BL/6 mouse peritoneal macrophages assessed as cell viability measured after 48 hrs by MTT assay; format: cell-based; conditions: C57BL/6, Peritoneal macrophage cell
Method in brief: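 Thioglycollate-elicited peritoneal macrophages from male C57BL/6 mice, 6–8 weeks old, in RPMI with 10% FBS. Seeded 1 x 10^5 cells/well, pre-incubated 24 h at 37°C. Exposed 48 h at 37°C, 5% CO2, to eight nonserial dilutions from 100 to 0.0128 µM, with 0.5% DMSO control. MTT read-out, % inhibition versus DMSO control. IC50 reported as median with 95% CI. Triplicate, two independent experiments.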

[3] = Selectivity index, ratio of IC50 for C57BL/6 mouse peritoneal macrophages to MIC for Cryptococcus neoformans ATCC 24067
Method in brief: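 SI = IC50/MIC. Thioglycollate-elicited peritoneal macrophages from C57BL/6 mice are seeded at 1 x 10^5/well. They are exposed for 48 h at 37°C to eight concentrations from 100 to 0.0128 µM. Viability read by MTT versus 0.5% DMSO control, triplicate in two experiments.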

[4] = Selectivity index, ratio of IC50 for African green monkey Vero cells to MIC for Cryptococcus neoformans ATCC 24067; format: toxicity, cell-based
[5] = tested on: Vero; experiment: Cytotoxicity against African green monkey Vero cells assessed as cell viability measured after 48 hrs by MTT assay; format: cell-based; conditions: Chlorocebus sabaeus
Method in brief: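 VERO cells in D-MEM with 5% FBS, used up to 20 passages. Seeded 1 x 10^4 cells/well, pre-incubated 24 h at 37°C. Exposed 48 h at 37°C, 5% CO2, to eight nonserial dilutions from 100 to 0.0128 µM, with 0.5% DMSO control. MTT reduction read-out, corrected for background and blank. IC50 reported as median with 95% CI. Triplicate, two independent experiments.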

COc1ccc(-c2csc(N/N=C/c3ccccc3)n2)cc1
MIC [1]: > 250 µM

COc1ccc(/C=N/Nc2nc(-c3ccc(Cl)cc3)cs2)cc1OC
IC50 [2]: > 100 µM
MIC [1]: 15.6 µM (≈ 5.83 µg/mL)
Ratio [3]: 6.41
selectivity ratio [4]: 6.41
IC50 [5]: > 100 µM

COc1ccc(-c2csc(N/N=C/c3ccncc3)n2)cc1
MIC [1]: > 250 µM

Clc1ccc(-c2csc(N/N=C3\CCCC\C3=C/c3ccccc3)n2)cc1
IC50 [2]: > 100 µM
MIC [1]: 7.8 µM (≈ 3.07 µg/mL)
Ratio [3]: 12.8
selectivity ratio [4]: 12.8
IC50 [5]: > 100 µM

COc1ccc(-c2csc(N/N=C3\CCCC\C3=C/c3ccccc3)n2)cc1
IC50 [2]: > 100 µM
MIC [1]: 7.8 µM (≈ 3.04 µg/mL)
Ratio [3]: 12.8
selectivity ratio [4]: 12.8
IC50 [5]: > 100 µM

C(=C1/CCCC/C1=N\Nc1nc(-c2ccccc2)cs1)/c1ccccc1
IC50 [2]: > 100 µM
MIC [1]: 15.6 µM (≈ 5.61 µg/mL)
Ratio [3]: 6.41
selectivity ratio [4]: 6.41
IC50 [5]: > 100 µM

COc1ccc(-c2csc(N/N=C/c3ccc(C)cc3)n2)cc1
MIC [1]: > 250 µM

CN(C)c1ccc(/C=N/Nc2nc(-c3ccccc3)cs2)cc1
MIC [1]: > 250 µM

COc1ccc(-c2csc(N/N=C/c3ccc(N(C)C)cc3)n2)cc1
MIC [1]: > 250 µM
